Pf Dd2 inh: inhibitors of Plasmodium falciparum Dd2 growth. activity change, % at 10 µM. 94,000 compounds, 2.3% hits. AID 1159554. P. falciparum Dd2 growth, SYBR Green, 72 h; stronger effect = lower value; in the data active = activity change below about -80%; inconclusive = no clear call, values can overlap the other calls
GASC1 inh: inhibitors of human demethylase GASC-1 KDM4C; Q9H3R0; GST-KDM4C 2-372, H3K9me3 peptide, LANCE TR-FRET; inhibition, % at 12.5 µM; 96,000 compounds, 0.15% hits; AID 720574;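 active = mean replicate inhibition above about 25%, with at least 55% of replicates also reaching it, limit read from the data, passing the limit was not always enough; inconclusive = only one of those two conditions met; inactive = neither condition met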
Target sequence (Q9H3R0 2-372 limits assumed): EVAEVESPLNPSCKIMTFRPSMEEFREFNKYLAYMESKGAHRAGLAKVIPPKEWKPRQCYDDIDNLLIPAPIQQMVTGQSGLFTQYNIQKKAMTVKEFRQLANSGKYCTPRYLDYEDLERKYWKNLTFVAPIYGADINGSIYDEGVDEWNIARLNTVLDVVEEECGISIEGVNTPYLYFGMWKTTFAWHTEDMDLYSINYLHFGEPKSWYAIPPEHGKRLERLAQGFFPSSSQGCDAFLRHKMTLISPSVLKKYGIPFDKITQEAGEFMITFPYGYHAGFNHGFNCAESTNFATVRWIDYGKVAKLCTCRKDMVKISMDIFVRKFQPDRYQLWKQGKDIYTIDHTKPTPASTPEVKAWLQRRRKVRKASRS
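Test system – GST-tagged GASC-1 (JMJD2C) catalytic fragment, aa 2-372 · Medium – HEPES buffer, pH 7.5, plus ascorbate · Reagent – H3K9me3 peptide with Fe(II)/2OG · Compound – one test concentration per compound · Timing – 30 min reaction, 60 min detection, RT · Technique – TR-FRET with Eu antibody and ULight streptavidin, EDTA stop · Read-out basis – inhibition from TR-FRET ratio decrease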
IDH1 mut inh: blocks human IDH1 R132H reductase activity. O75874. diaphorase/resazurin fluorescence, 60 min. inhibition, % at 10 µM. 70,000 compounds, 0.18% hits. AID 624101; in the data active = inhibition above about 34%; inconclusive = no clear call, values can overlap the other calls; inactive = below about 11%;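 also: 0% = DMSO and 100% = no enzyme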
T cruzi growth-1: inhibitors of T. cruzi proliferation | AID 624255 | T. cruzi beta-gal in NIH3T3, GalScreen luminescence, 90 h | 77,000 compounds, 5.9% hits | inhibition, % at 8.34 µM;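 active = mean inhibition above about 93%, with at least 55% of replicates each passing it, limit read from the data, passing the limit was not always enough; inconclusive = only one of those two conditions holds; inactive = neither condition holds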
T cruzi growth-2: inhibitors of T. cruzi proliferation; shares compounds with T cruzi growth-1; T. cruzi beta-gal in NIH3T3, GalScreen luminescence, 90 h; inhibition, % at 8.35 µM; 5,600 compounds, 72% hits;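 active = mean replicate inhibition above about 95% and at least 55% of replicates individually reaching it, limit read from the data; inconclusive = only one of the two criteria is met; inactive = neither criterion is met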
T cruzi growth-3: blocks T. cruzi growth in NIH3T3 host cells; inhibition, % at 2.09 µM; shares compounds with T cruzi growth-1; 5,600 compounds, 21% hits; T. cruzi beta-gal in NIH3T3, GalScreen luminescence, 90 h;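 active = mean inhibition above about 95%, with at least 55% of replicates also reaching it, limit read from the data; inconclusive = meets just one of the two conditions; inactive = meets neither condition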;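 also: plate controls were neutral control median for no effect and positive control median for full effect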
3T3 cytotox: cytotoxicity in mouse NIH/3T3 fibroblasts | shares compounds with T cruzi growth-1 | NIH/3T3 viability, CellTiter-Glo ATP luminescence, 90 h | cytotoxicity (signal decrease), % at 8.35 µM | 5,600 compounds, 14% hits | AID 651742;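 active = mean signal decrease across replicates above about 35% based on untreated-well scatter, with enough replicates individually passing, limit read from the data; inconclusive = no rule stated though some were filed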;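 also: 0% = median of neutral control wells and 100% = median of positive control wells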
3T3 cytotox 2: NIH/3T3 (mouse) viability loss | shares compounds with T cruzi growth-1 | 5,600 compounds, 56% hits | inhibition, % at 24.9 µM | NIH/3T3 viability, CellTiter-Glo ATP luminescence, 90 h;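 active = mean loss of cell viability signal at or above a set limit, and enough replicates individually reaching it; inconclusive = meets only the mean limit or only the replicate share; inactive = meets neither condition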;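 also: 0% = median of neutral control wells and 100% = median of positive control wells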
* hit, by the source's call. Rows were chosen to be rich in hits. Some 5.8% of all compounds tested hit in one or more screens of this group.

For O=C(Nc1ccc(F)cc1)N1CCCCN2[C@H](CO)[C@H](c3ccc(C4=CCCCC4)cc3)[C@@H]2C1 the results were Pf Dd2 inh -4.8, GASC1 inh -0.3, T cruzi growth-1 118.2*, T cruzi growth-2 106.5*, T cruzi growth-3 98.1*, 3T3 cytotox 1.3 and 3T3 cytotox 2 63.0*.
O=C(CSc1nnc(-c2ccccc2)n1-c1ccccc1)Nc1ccccc1C(F)(F)F was read as IDH1 mut inh 3.0.
Screening Cc1ccc(Nc2nc(N)nc(COc3cccc4cccnc34)n2)cc1 returned IDH1 mut inh -0.6.
For CO[C@@H](CN(C)S(=O)(=O)c1ccc(C)cc1)[C@@H](C)CN(Cc1ccccc1Cl)[C@H](C)CO the results were Pf Dd2 inh -36.0, GASC1 inh 0.0, IDH1 mut inh 0.0, T cruzi growth-1 100.2*, T cruzi growth-2 95.3*, T cruzi growth-3 32.1, 3T3 cytotox inconclusive and 3T3 cytotox 2 51.0*.
For CN1C(=O)c2cc(NC(=O)c3ccc(F)c(F)c3)ccc2OC[C@@H]2O[C@H](CC(=O)N[C@@H]3CCN(Cc4ccccc4)C3)CC[C@H]21 the results were GASC1 inh -0.3, T cruzi growth-1 105.8*, T cruzi growth-2 113.8*, T cruzi growth-3 50.1, 3T3 cytotox -14.0 and 3T3 cytotox 2 -9.7.
For COc1ccccc1C#Cc1ccc2c(c1)[C@H]1[C@H](CCN1C(=O)c1ccccc1)[C@H](CO)N2 the results were Pf Dd2 inh -4.4, GASC1 inh -2.2, T cruzi growth-1 100.3*, T cruzi growth-2 106.3*, T cruzi growth-3 84.0, 3T3 cytotox 30.5 and 3T3 cytotox 2 82.7*.
CN1c2ccc(-c3cccc(C#N)c3)cc2[C@H]2[C@H](CCN2C(=O)Cc2ccccn2)[C@H]1CO was read as Pf Dd2 inh -37.6, GASC1 inh 1.7, T cruzi growth-1 101.8*, T cruzi growth-2 107.1*, T cruzi growth-3 60.9, 3T3 cytotox 5.9 and 3T3 cytotox 2 16.0.
C[C@@H]1CN([C@H](C)CO)C(=O)c2ccccc2-c2ccccc2CO[C@@H]1CN(C)C(=O)Nc1ccnc(N2CCOCC2)c1 was read as Pf Dd2 inh -15.3, GASC1 inh 2.4, IDH1 mut inh -0.1, T cruzi growth-1 inconclusive, T cruzi growth-2 89.0, T cruzi growth-3 32.8, 3T3 cytotox -2.1 and 3T3 cytotox 2 6.8.
`COc1cccc(S(=O)(=O)N2C[C@H](O)COC[C@H]3O[C@@H](CC(=O)N4CCOCC4)CC[C@@H]32)c1` gave Pf Dd2 inh 0.1, GASC1 inh 0.2, T cruzi growth-1 inconclusive, T cruzi growth-2 12.5, T cruzi growth-3 13.9, 3T3 cytotox 10.8 and 3T3 cytotox 2 1.3.
`C[C@H](CO)N1C[C@H](C)[C@@H](CN(C)C(=O)Cc2ccccc2)Oc2ncc(C#Cc3ccccc3F)cc2C1=O` gave Pf Dd2 inh -25.3, GASC1 inh -1.8, IDH1 mut inh 0.3, T cruzi growth-1 96.0*, T cruzi growth-2 108.4*, T cruzi growth-3 65.1, 3T3 cytotox 5.8 and 3T3 cytotox 2 94.1*.
For CN1c2ccc(-c3ccccc3F)cc2[C@H]2[C@H](CCN2C(=O)c2cccc(F)c2)[C@H]1CO the results were Pf Dd2 inh 11.4, GASC1 inh 0.1, T cruzi growth-1 inconclusive, T cruzi growth-2 106.7*, T cruzi growth-3 80.7, 3T3 cytotox 12.0 and 3T3 cytotox 2 103.4*.
C[C@@H]1CN([C@H](C)CO)C(=O)c2cccc(NC(=O)Nc3cccc4ccccc34)c2O[C@@H]1CN(C)C(=O)NC1CCCCC1 was read as Pf Dd2 inh -76.6, GASC1 inh -2.4, IDH1 mut inh -4.0 and T cruzi growth-1 53.6.
